Results: ChEMBL document CHEMBL2021883, “Amino acid, dipeptide and pseudodipeptide conjugates of ring-substituted 8-aminoquinolines: synthesis and evaluation of anti-infective, β-haematin inhibition and cytotoxic activities” (Eur J Med Chem, 2012)
In brackets after ≈: the same amount, converted by molar mass. Activity calls are given as the source filed them. Unless noted, the rule behind the calls is not given here.

Columns and labels:
[1] = Selectivity index, ratio of IC50 for african green monkey Vero cells to IC50 for chloroquine-resistant Plasmodium falciparum W2; type: toxicity, cell-based; conditions: Vero cells versus Plasmodium falciparum W2, read-out: Ratio IC50
Pseudomonas aeruginosa = assay: Antimicrobial activity against Pseudomonas aeruginosa ATCC 27853 by CLSI method; type: functional, organism-based
Method in brief: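 Antibacterial testing used CLSI/NCCLS broth dilution for aerobically growing bacteria, with 20 as the highest test concentration.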

Plasmodium falciparum [2] = assay: Antimalarial activity against chloroquine-sensitive Plasmodium falciparum D6 assessed as plasmodial LDH activity; type: functional, organism-based
Vero = assay: Cytotoxicity against african green monkey Vero cells upto 23.8 […] by neutral dye assay; type: cell-based, Chlorocebus sabaeus
Method in brief: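 Vero monkey kidney cells were exposed to compound up to a highest concentration of 23.8, with viability read by neutral red uptake.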

Candida albicans [3] = assay: Antifungal activity against Candida albicans at 20 ug/ml; type: functional, organism-based
Method in brief: (§1)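 Broth dilution antifungal testing followed the NCCLS reference method for yeasts, with 20 as the highest test concentration. MIC was the lowest concentration with no detectable growth. MFC was the lowest concentration killing the organism.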

Plasmodium falciparum [4] = assay: Antimalarial activity against chloroquine-resistant Plasmodium falciparum W2 assessed as plasmodial LDH activity; type: functional, organism-based
Escherichia coli = assay: Antimicrobial activity against Escherichia coli ATCC 35218 by CLSI method; type: functional, organism-based
Aspergillus fumigatus = assay: Antifungal activity against Aspergillus fumigatus; type: functional, organism-based
Method in brief: (§2)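 Yeasts and A. fumigatus were tested by broth microdilution following the NCCLS antifungal standards. The highest test concentration was 20.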

Staphylococcus aureus [5] = assay: Antimicrobial activity against methicillin-resistant Staphylococcus aureus ATCC 43300 by CLSI method; type: functional, organism-based
Candida albicans [6] = assay: Fungicidal activity against Candida albicans at 20 ug/ml; type: functional, organism-based; method in brief: as §1
Leishmania donovani = assay: Antileishmanial activity against Leishmania donovani promastigote by Alamar Blue assay; type: functional, organism-based
Staphylococcus aureus [7] = assay: Antimicrobial activity against Staphylococcus aureus ATCC 29213 by CLSI method; type: functional, organism-based
[8] = Inhibition of beta-hematin formation; type: functional
[9] = test system: Mycobacterium intracellulare; assay: Antimicrobial activity against Mycobacterium intracellulare ATCC 23068 by Franzblau method; type: functional, organism-based
Cryptococcus neoformans = assay: Antifungal activity against Cryptococcus neoformans; type: functional, organism-based; method in brief: as §2
[10] = Selectivity index, ratio of IC50 for african green monkey Vero cells to IC50 for chloroquine-sensitive Plasmodium falciparum D6; type: toxicity, cell-based; conditions: Vero cells versus Plasmodium falciparum D6, read-out: Ratio IC50
[11] = Plasmodium falciparum, W2, read-out: IC50
[12] = Leishmania donovani, read-out: IC50
[13] = Plasmodium falciparum, D6, read-out: IC50

Compound: COc1cc(NC(C)CCCNC(=O)[C@H](CCCNC(=N)N)NC(=O)[C@@H](N)CCCNC(=N)N)c2ncccc2c1 (some centres undefined)
- selectivity ratio [1]: > 5
- Activity (Pseudomonas aeruginosa): inactive
- IC50 (Plasmodium falciparum [2]): Not Active
- IC50 (Vero): Non-toxic
- Activity (Candida albicans [3]): inactive
- IC50 (Plasmodium falciparum [4]; [11]): 4.76 µg/mL (≈ 8.33 µM)
- Activity (Escherichia coli): inactive
- Activity (Aspergillus fumigatus): inactive
- Activity (Staphylococcus aureus [5]): inactive
- Activity (Candida albicans [6]): inactive
- IC50 (Leishmania donovani): Not Active
- IC90 (Leishmania donovani): inactive
- Activity (Staphylococcus aureus [7]): inactive
- IC50 [8]: 81 µM
- Activity [9]: inactive
- IC50 (Cryptococcus neoformans): 4.5 µg/mL (≈ 7.87 µM)
- MFC (Cryptococcus neoformans): 10 µg/mL (≈ 17.5 µM)
- MIC (Cryptococcus neoformans): 10 µg/mL (≈ 17.5 µM)

Compound: COc1cc(NC(C)CCCNC(=O)[C@@H](CCCCN)NC(=O)[C@H](N)CCCCN)c2ncccc2c1 (some centres undefined)
- Activity (Pseudomonas aeruginosa): inactive
- IC50 (Plasmodium falciparum [2]): Not Active
- IC50 (Vero): Non-toxic
- Activity (Candida albicans [3]): inactive
- IC50 (Plasmodium falciparum [4]): Not Active
- Activity (Escherichia coli): inactive
- Activity (Aspergillus fumigatus): inactive
- Activity (Staphylococcus aureus [5]): inactive
- Activity (Candida albicans [6]): inactive
- IC90 (Leishmania donovani; Leishmania donovani): 7 µg/mL (≈ 13.6 µM)
- IC50 (Leishmania donovani; [12]): 3.5 µg/mL (≈ 6.79 µM)
- Activity (Staphylococcus aureus [7]): inactive
- IC50 [8]: 310 µM
- Activity [9]: inactive
- IC50 (Cryptococcus neoformans): 3.5 µg/mL (≈ 6.79 µM)
- MFC (Cryptococcus neoformans): 5 µg/mL (≈ 9.7 µM)
- MIC (Cryptococcus neoformans): 5 µg/mL (≈ 9.7 µM)

Compound: COc1cc(NC(C)CCCNC(=O)CC[C@H](NC(=O)[C@@H](N)CCCN)C(=O)O)c2nc(C(C)(C)C)ccc2c1 (some centres undefined)
- Activity (Pseudomonas aeruginosa): inactive
- IC50 (Plasmodium falciparum [2]): Not Active
- IC50 (Vero): Non-toxic
- Activity (Candida albicans [3]): inactive
- IC50 (Plasmodium falciparum [4]): Not Active
- Activity (Escherichia coli): inactive
- Activity (Aspergillus fumigatus): inactive
- Activity (Staphylococcus aureus [5]): inactive
- Activity (Candida albicans [6]): inactive
- IC50 (Leishmania donovani): Not Active
- IC90 (Leishmania donovani): inactive
- Activity (Staphylococcus aureus [7]): inactive
- IC50 [8]: > 1000 µM
- Activity [9]: inactive
- IC50 (Cryptococcus neoformans): 15 µg/mL (≈ 26.8 µM)
- MFC (Cryptococcus neoformans): 20 µg/mL (≈ 35.8 µM)
- MIC (Cryptococcus neoformans): 20 µg/mL (≈ 35.8 µM)

Compound: COc1cc(NC(C)CCCNC(=O)C[C@@H](NC(=O)[C@H](N)CCCNC(=N)N)C(=O)O)c2ncccc2c1 (some centres undefined)
- selectivity ratio [1]: > 5.6
- Activity (Pseudomonas aeruginosa): inactive
- IC50 (Plasmodium falciparum [2]; [13]): 3.2 µg/mL (≈ 6.03 µM)
- IC50 (Vero): Non-toxic
- IC50 (Plasmodium falciparum [4]; [11]): 4.2 µg/mL (≈ 7.92 µM)
- Activity (Escherichia coli): inactive
- Activity (Staphylococcus aureus [5]): inactive
- IC90 (Leishmania donovani; Leishmania donovani): 33 µg/mL (≈ 62.2 µM)
- IC50 (Leishmania donovani; [12]): 20.1 µg/mL (≈ 37.9 µM)
- Activity (Staphylococcus aureus [7]): inactive
- IC50 [8]: 210 µM
- Activity [9]: inactive
- selectivity ratio [10]: > 7.4

Compound: COc1cc(NC(C)CCCNC(=O)CC[C@H](NC(=O)[C@@H](N)CCCNC(=N)N)C(=O)O)c2ncccc2c1 (some centres undefined)
- selectivity ratio [1]: > 13.2
- Activity (Pseudomonas aeruginosa): inactive
- IC50 (Plasmodium falciparum [2]; [13]): 1.8 µg/mL (≈ 3.3 µM)
- IC50 (Vero): Non-toxic
- IC50 (Plasmodium falciparum [4]; [11]): 1.8 µg/mL (≈ 3.3 µM)
- Activity (Escherichia coli): inactive
- Activity (Staphylococcus aureus [5]): inactive
- IC50 (Leishmania donovani): Not Active
- IC90 (Leishmania donovani): inactive
- Activity (Staphylococcus aureus [7]): inactive
- Activity [9]: inactive
- selectivity ratio [10]: > 13.2

Compound: COc1cc(NC(C)CCCNC(=O)NCCC[C@@H](N)C(=O)O)c2nc(C(C)(C)C)ccc2c1 (some centres undefined)
- selectivity ratio [1]: 5
- Activity (Pseudomonas aeruginosa): inactive
- IC50 (Plasmodium falciparum [2]; [13]): 4.2 µg/mL (≈ 8.87 µM)
- IC50 (Vero): Non-toxic
- IC50 (Plasmodium falciparum [4]; [11]): 4.76 µg/mL (≈ 10.1 µM)
- Activity (Escherichia coli): inactive
- Activity (Staphylococcus aureus [5]): inactive
- IC50 (Leishmania donovani): Not Active
- IC90 (Leishmania donovani): inactive
- Activity (Staphylococcus aureus [7]): inactive
- IC50 [8]: 250 µM
- Activity [9]: inactive
- selectivity ratio [10]: > 5.5

Compound: COc1cc(NC(C)CCCNC(=O)[C@@H](CCCN)NC(=O)[C@H](N)CCCN)c2ncccc2c1 (some centres undefined)
- selectivity ratio [1]: > 5
- Activity (Pseudomonas aeruginosa): inactive
- IC50 (Plasmodium falciparum [2]): Not Active
- IC50 (Vero): Non-toxic
- Activity (Candida albicans [3]): inactive
- IC50 (Plasmodium falciparum [4]; [11]): 4.76 µg/mL (≈ 9.76 µM)
- Activity (Escherichia coli): inactive
- Activity (Aspergillus fumigatus): inactive
- Activity (Staphylococcus aureus [5]): inactive
- Activity (Candida albicans [6]): inactive
- IC90 (Leishmania donovani): inactive
- IC50 (Leishmania donovani; [12]): 40 µg/mL (≈ 82 µM)
- Activity (Staphylococcus aureus [7]): inactive
- IC50 [8]: 420 µM
- Activity [9]: inactive
- IC50 (Cryptococcus neoformans): 3.5 µg/mL (≈ 7.18 µM)
- MFC (Cryptococcus neoformans): 5 µg/mL (≈ 10.3 µM)
- MIC (Cryptococcus neoformans): 5 µg/mL (≈ 10.3 µM)

Compound: COc1cc(NC(C)CCCNC(=O)C[C@@H](NC(=O)[C@H](N)CCCCN)C(=O)O)c2ncccc2c1 (some centres undefined)
- selectivity ratio [1]: > 7.4
- Activity (Pseudomonas aeruginosa): inactive
- IC50 (Plasmodium falciparum [2]; [13]): 2.4 µg/mL (≈ 4.78 µM)
- IC50 (Vero): Non-toxic
- Activity (Candida albicans [3]): inactive
- IC50 (Plasmodium falciparum [4]; [11]): 3.2 µg/mL (≈ 6.37 µM)
- Activity (Escherichia coli): inactive
- Activity (Aspergillus fumigatus): inactive
- Activity (Staphylococcus aureus [5]): inactive
- Activity (Candida albicans [6]): inactive
- IC50 (Leishmania donovani): Not Active
- IC90 (Leishmania donovani): inactive
- Activity (Staphylococcus aureus [7]): inactive
- IC50 [8]: 160 µM
- Activity [9]: inactive
- IC50 (Cryptococcus neoformans): 4.5 µg/mL (≈ 8.95 µM)
- MFC (Cryptococcus neoformans): 10 µg/mL (≈ 19.9 µM)
- MIC (Cryptococcus neoformans): 10 µg/mL (≈ 19.9 µM)
- selectivity ratio [10]: > 9.9

Compound: COc1cc(NC(C)CCCNC(=O)C[C@H](NC(=O)[C@@H](N)CCCNC(=N)N)C(=O)O)c2ncccc2c1 (some centres undefined)
- selectivity ratio [1]: > 8.2
- Activity (Pseudomonas aeruginosa): inactive
- IC50 (Plasmodium falciparum [2]; [13]): 3 µg/mL (≈ 5.65 µM)
- IC50 (Vero): Non-toxic
- IC50 (Plasmodium falciparum [4]; [11]): 2.9 µg/mL (≈ 5.47 µM)
- Activity (Escherichia coli): inactive
- Activity (Staphylococcus aureus [5]): inactive
- IC50 (Leishmania donovani): Not Active
- IC90 (Leishmania donovani): inactive
- Activity (Staphylococcus aureus [7]): inactive
- IC50 [8]: 120 µM
- Activity [9]: inactive
- selectivity ratio [10]: > 7.9

Compound: COc1cc(NC(C)CCCNC(=O)[C@@H](CCCNC(=N)N)NC(=O)[C@H](N)CCCNC(=N)N)c2ncccc2c1 (some centres undefined)
- selectivity ratio [1]: > 14
- Activity (Pseudomonas aeruginosa): inactive
- IC50 (Plasmodium falciparum [2]; [13]): 1.3 µg/mL (≈ 2.27 µM)
- IC50 (Vero): Non-toxic
- Activity (Candida albicans [3]): inactive
- IC50 (Plasmodium falciparum [4]; [11]): 1.7 µg/mL (≈ 2.97 µM)
- Activity (Escherichia coli): inactive
- Activity (Aspergillus fumigatus): inactive
- Activity (Staphylococcus aureus [5]): inactive
- Activity (Candida albicans [6]): inactive
- IC90 (Leishmania donovani; Leishmania donovani): 36 µg/mL (≈ 63 µM)
- IC50 (Leishmania donovani; [12]): 17 µg/mL (≈ 29.7 µM)
- Activity (Staphylococcus aureus [7]): inactive
- IC50 [8]: 32 µM
- Activity [9]: inactive
- IC50 (Cryptococcus neoformans): 7 µg/mL (≈ 12.2 µM)
- MFC (Cryptococcus neoformans): 10 µg/mL (≈ 17.5 µM)
- MIC (Cryptococcus neoformans): 10 µg/mL (≈ 17.5 µM)
- selectivity ratio [10]: > 18.3
